Data set [1] in a line: Retention time of the compound in Sprague-Dawley rat bile treated with gambogic acid at 4 mg/kg, iv measured over 24 hrs by LC-DAD-MS/MS analysis. The class given is ADME, organism-based. Set-up: dose 4 mg/kg, route intravenous. The following applies: in vivo. An outline of the steps:
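SD rats, n=4, bile-duct cannulated under chloral hydrate and allowed 1 h recovery. GA 4 mg/kg i.v.; bile collected on ice, pooled 0–24 h. C18 LC-DAD-MS/MS at 0.25 mL/min with acetonitrile gradient (38% to 80%) in 10 mM ammonium acetate, 40 °C, negative ESI.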

The subject of data set [2] is Liver microsome. In words: Drug level in rat liver microsomes treated with gambogic acid at 50 uM preincubated for 10 mins followed by NADPH addition measured after 2 hrs in presence of GSH. The format is ADME. In outline:
(§1)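 GA 50 μM in 1.0 mL 0.1 M PBS pH 7.4 with GSH 5.0 mM and NADPH 6.0 mM (final). Line 7 uses rat liver microsomes 1.0 mg/mL; line 2 omits microsomes. Preincubated 10 min at 37 °C, started with NADPH, run 2 h at 37 °C, duplicate. Quenched with ice-cold acetonitrile and dried. LC-MS/MS in negative ESI, isocratic 65% acetonitrile / 10 mM ammonium acetate.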
In general terms: Liver microsomes are vesicles of endoplasmic reticulum, rich in cytochrome P450 enzymes.

A short description of data set [3]: Drug level in PBS buffer treated with gambogic acid at 50 uM preincubated for 10 mins followed by NADPH addition measured after 2 hrs in presence of GSH and absence of liver microsomes. The class given is physicochemical. In outline: as §1
Data set [4] is described as follows: Drug level in Sprague-Dawley rat feces at 4 mg/kg, iv measured over 24 hrs by LC-MS/MS analysis. The format is ADME, organism-based. Set-up: dose 4 mg/kg, route intravenous. The following applies: in vivo. An outline of the steps: (§2)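 SD rats (250 ± 20 g), 4 mg/kg GA injection given i.v. via tail vein in 2 mL; feces from four rats pooled 0–24 h, stored -20 °C. Feces (0.6 g) homogenized in acetonitrile-water 50:50, sonicated, centrifuged, filtered, then extracted with ethyl acetate, dried under N2 at 40 °C, reconstituted in mobile phase. Gradient C18 LC, negative-ion ESI MS/MS.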

Data set [5] deals with Plasma. In words: Drug level in Sprague-Dawley rat plasma at 4 mg/kg, iv measured over 4 hrs by LC-DAD-MS/MS analysis. The format is ADME, organism-based. Set-up: dose 4 mg/kg, route intravenous. The following applies: in vivo. An outline of the steps: (§3)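 Six SD rats dosed 4 mg/kg GA i.v. via tail vein. Tail-vein blood taken before and 0.033–4 h post-dose into heparinized tubes, centrifuged 3000 × g 10 min at 4 °C, and plasma pooled 0–4 h. 1 mL extracted with 4 mL ethyl acetate, dried under N2 at 40 °C, reconstituted. Isocratic C18 LC (68% acetonitrile), negative-ion ESI MS/MS.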

Data set [6] is described as follows: Drug metabolism in Sprague-Dawley rat feces assessed as 10-OHGA formation at 4 mg/kg, iv measured over 24 hrs by LC-DAD-MS/MS analysis. The following applies: in vivo. Set-up: dose 4 mg/kg, route intravenous. The format is ADME, organism-based. In outline:
as §2

A short description of data set [7]: Drug metabolism in Sprague-Dawley rat feces assessed as formation of 9,10-epoxyl-gambogic acid at 4 mg/kg, iv measured over 24 hrs by LC-DAD-MS/MS analysis. The class given is ADME, organism-based. Set-up: dose 4 mg/kg, route intravenous. The following applies: in vivo. In outline: as §2
Data set [8] can be described thus: Drug metabolism in Sprague-Dawley rat gut assessed as formation of 10-alpha sulfonic gambogic acid at 4 mg/kg, iv. The class given is ADME, organism-based. Set-up: dose 4 mg/kg, route intravenous. The following applies: in vivo.
Data set [9] can be described thus: Retention time of the compound in Sprague-Dawley rat bile at 4 mg/kg, iv measured over 24 hrs by LC-DAD-MS/MS analysis. The class given is ADME, organism-based. Set-up: dose 4 mg/kg, route intravenous. The following applies: in vivo. In outline: (§4)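 Four SD rats bile-duct cannulated under chloral hydrate anesthesia, allowed 1 h recovery, pre-dose bile taken. Dosed 4 mg/kg GA i.v. Bile collected on ice and pooled 0–24 h, stored -20 °C. Gradient C18 LC (acetonitrile/10 mM ammonium acetate), 40 °C column, negative-ion ESI MS/MS.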

The subject of data set [10] is Plasma. In words: Drug metabolism in Sprague-Dawley rat plasma assessed as 10-OHGA formation at 4 mg/kg, iv measured over 4 hrs by LC-DAD-MS/MS analysis. Set-up: dose 4 mg/kg, route intravenous. To be noted: in vivo. The format is ADME, organism-based. An outline of the steps:
as §3

A short description of data set [11]: Drug metabolism in Sprague-Dawley rat gut assessed as formation of 10-beta sulfonic gambogic acid at 4 mg/kg, iv. The class given is ADME, organism-based. Set-up: dose 4 mg/kg, route intravenous. The following applies: in vivo.
The nature of data set [12]: Drug level in Sprague-Dawley rat urine at 4 mg/kg, iv measured over 24 hrs by LC-DAD-MS/MS analysis. The format is ADME, organism-based. Set-up: dose 4 mg/kg, route intravenous. To be noted: in vivo. In outline:
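Urine collected from four SD rats and pooled 0–24 h after 4 mg/kg GA i.v. via tail vein; stored -20 °C until LC-MS/MS analysis (negative-ion ESI).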

Data set [13] has as its system Liver microsome. The experiment in a line: Drug metabolism in rat liver microsomes assessed as glucuronidation product formation at 50 uM preincubated for 10 mins followed by UDPGA addition for 2 hrs measured 1 hr post beta-glucuronidase treatment by LC-MS/MS analysis. The format is ADME. An outline of the steps:
(§5)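 Dried UDPGA microsomal incubate reconstituted in 0.1 M Tris pH 6.8. For enzymatic hydrolysis, about 830 units β-glucuronidase, 37 °C for 1 h; control without enzyme. For alkaline hydrolysis, with or without 0.5 M NaOH (10 µL), 2 h at room temperature, then neutralized with acetic acid to about pH 7. Analyzed by LC-MS/MS.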

The test system of data set [14] is Liver microsome. The experiment in a line: Drug metabolism in rat liver microsomes assessed as 9,10-epoxyl-gambogic acid formation at 50 uM preincubated for 10 mins by LC-MS/MS analysis in absence of NADPH. The class given is ADME. An outline of the steps:
(§6)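 GA 50 µM with rat liver microsomes 1.0 mg/mL in 0.1 M PBS pH 7.4, pre-incubated 10 min at 37 °C. Started with NADPH (6.0 mM final) and run 1 h at 37 °C. Controls lacked NADPH or microsomes; duplicate. Stopped with ice-cold acetonitrile, centrifuged, supernatant dried and reconstituted. Isocratic LC (65% acetonitrile), negative-ion ESI MS/MS.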

A short description of data set [15]: Drug metabolism in rat liver microsomes assessed as SULT-mediated sulfonation. The format is ADME.
Data set [16] in a line: Drug metabolism in rat liver microsomes assessed as CYP450-mediated 10-OHGA formation at 50 uM preincubated for 10 mins followed by NADPH addition measured after 1 hr by LC-DAD-MS/MS analysis. The format is ADME. In outline: as §6
Data set [17] is described as follows: Drug metabolism in intestine (unknown origin) assessed as 10-alpha sulfonic gambogic acid formation. The format is ADME, tissue-based. An outline of the steps:
(§7)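 Intestinal contents from undosed rats homogenized in 5 mL water, spiked with 100 µL of 1.0 mg/mL GA, incubated at 37 °C about 24 h, in duplicate. 1 mL extracted with ethyl acetate. LC-MS/MS in negative ESI with SIM at m/z 709.3.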

The nature of data set [18]: Drug metabolism in intestine (unknown origin) assessed as 10-beta sulfonic gambogic acid formation. The class given is ADME, tissue-based. An outline of the steps: as §7
Data set [19] concerns Liver microsome. The experiment in a line: Drug metabolism in rat liver microsomes assessed as glucuronidation product formation at 50 uM preincubated for 10 mins followed by UDPGA addition measured after 2 hrs by LC-MS/MS analysis. The class given is ADME. In outline:
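GA 50 µM with alamethicin-treated rat liver microsomes 1.0 mg/mL and saccharic acid-1,4-lactone 6 mM in 0.05 M Tris-HCl pH 7.4, pre-incubated 10 min at 37 °C. Started with UDPGA (6.0 mM) and run 2 h at 37 °C. Controls lacked UDPGA or microsomes; duplicate. Acetonitrile quench, gradient LC, negative-ion ESI MS/MS.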

Data set [20] is described as follows: Drug metabolism in Sprague-Dawley rat feces assessed as formation of glucuronidation product at 4 mg/kg, iv measured over 24 hrs by LC-DAD-MS/MS analysis. The format is ADME, organism-based. Set-up: dose 4 mg/kg, route intravenous. The following applies: in vivo. An outline of the steps:
as §2

Data set [21] is described as follows: Drug excretion in Sprague-Dawley rat feces at 2 mg/kg, iv measured within 48 hrs. The format is ADME, organism-based. Set-up: dose 2 mg/kg, route intravenous. The following applies: read-out: Drug excretion.
A short description of data set [22]: Drug metabolism in Sprague-Dawley rat bile assessed as 10-alpha sulfonic gambogic acid formation of at 4 mg/kg, iv measured over 24 hrs by LC-DAD-MS/MS analysis. The class given is ADME, organism-based. Set-up: dose 4 mg/kg, route intravenous. The following applies: in vivo. In outline: as §4
Data set [23] can be described thus: Drug metabolism in rat liver microsomes assessed as CYP450-mediated 9,10-epoxyl-gambogic acid formation at 50 uM preincubated for 10 mins followed by NADPH addition measured after 1 hr by LC-DAD-MS/MS analysis. The format is ADME. In outline: as §6
Data set [24] is described as follows: Drug metabolism in Sprague-Dawley rat bile assessed as formation of 10-beta sulfonic gambogic acid at 4 mg/kg, iv measured over 24 hrs by LC-DAD-MS/MS analysis. The format is ADME, organism-based. Set-up: dose 4 mg/kg, route intravenous. To be noted: in vivo. In outline:
as §4

Data set [25] concerns Liver microsome. The experiment in a line: Drug metabolism in rat liver microsomes assessed as glucuronidation product formation at 50 uM preincubated for 10 mins followed by UDPGA addition for 2 hrs measured 2 hrs post NaOH treatment by LC-MS/MS analysis. The class given is ADME. An outline of the steps: as §5

The molecule `CC(C)=CCC[C@]1(C)C=Cc2c(O)c3c(c(CC=C(C)C)c2O1)O[C@]12C(C3=O)C(SC[C@H](NC(=O)CC[C@H](N)C(=O)O)C(=O)NCC(=O)O)[C@@H]3C[C@H]1C(C)(C)O[C@@]2(C/C=C(/C)C(=O)O)C3=O` (stereo not given in full) yielded a Retention_time in data set [1] of 5.7 min. The Drug metabolism result (in the data set on Liver microsome [2]; in [3]) was “metabolite_detected” in each case.
Take `CC(C)=CCC[C@]1(C)C=Cc2c(O)c3c(c(CC=C(C)C)c2O1)O[C@]12C(=C[C@@H]4C[C@H]1C(C)(C)O[C@@]2(C/C=C(/C)C(=O)O)C4=O)C3=O` [GAMBOGIC ACID]: the Drug uptake entry in data set [4] is reported as “Active”; with Plasma [5], “Active”; in [12] it was “Not Active”. Moreover, the Drug metabolism result was “metabolite_detected” in [6]; “metabolite_detected” in data set [7]; “metabolite_detected” in [8]; “metabolite_detected” in the data set on Plasma [10]; “metabolite_detected” in data set [11]; “metabolite_not_detected” in the data set with Liver microsome [13]. The Drug metabolism entry in the data set on Liver microsome [14] is listed as “metabolite_not_detected”; in [15], “metabolite_not_detected”; in data set [16], “metabolite_detected”; in [17], “metabolite_detected”; in data set [18], “metabolite_detected”; in the data set on Liver microsome [19], “metabolite_detected”. Besides, the Drug metabolism result in data set [20] was “metabolite_detected”; in [22] it was “metabolite_not_detected”; in [23], “metabolite_detected”; in data set [24] it was “metabolite_not_detected”; in the data set on Liver microsome [25], “metabolite_not_detected”. The molecule also gave a Retention_time in [9] of 44.8 min. Moreover, the dose excreted at 48 h in [21] was found to be 1.04%.

Source of the values: ChEMBL document CHEMBL3526153, “Metabolism of gambogic acid in rats: a rare intestinal metabolic pathway responsible for its final disposition” (Drug Metab Dispos, 2011).
